KDM4C inh – inhibitors of human demethylase GASC-1 KDM4C. Q9H3R0. GST-KDM4C 2-372, H3K9me3 peptide, LANCE TR-FRET. inhibition, % at 12.5 µM. 96,000 compounds, 0.15% hits;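 active = mean replicate inhibition above about 25%, with at least 55% of replicates also reaching it, limit read from the data, passing the limit was not always enough; inconclusive = only one of those two conditions met; inactive = neither condition met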
Target sequence (Q9H3R0 2-372 limits assumed): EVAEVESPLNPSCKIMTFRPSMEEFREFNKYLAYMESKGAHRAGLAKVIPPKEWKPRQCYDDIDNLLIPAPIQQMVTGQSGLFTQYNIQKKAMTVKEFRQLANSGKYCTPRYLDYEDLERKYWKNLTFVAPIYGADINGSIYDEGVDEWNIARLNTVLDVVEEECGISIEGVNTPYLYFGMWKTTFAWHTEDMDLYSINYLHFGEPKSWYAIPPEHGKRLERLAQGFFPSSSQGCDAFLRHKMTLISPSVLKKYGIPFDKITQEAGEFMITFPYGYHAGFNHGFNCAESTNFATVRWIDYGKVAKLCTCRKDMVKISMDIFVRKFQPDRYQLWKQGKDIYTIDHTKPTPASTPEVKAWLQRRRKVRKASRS
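Compound: one test concentration per compound; Material: GST-GASC-1 enzyme fragment 2-372; Amount: GASC-1 enzyme at 10 nM final in reaction; Also added: H3K9me3 peptide substrate, Fe(II), 2-oxoglutarate; Technique: LANCE TR-FRET; Times: 30 min demethylation and 1 h detection at room temperature.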
IDH1 mut inh – IDH1 R132H (human) inhibition. IDH1 R132H reductase, diaphorase/resazurin fluorescence, 60 min. inhibition, % at 10 µM. 70,000 compounds, 0.18% hits; in the data active = inhibition above about 34%; inconclusive = no clear call, values can overlap the other calls; inactive = below about 11%;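 also: 0% = DMSO and 100% = no enzyme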
T cruzi growth-1 – blocks T. cruzi growth in NIH3T3 culture; T. cruzi beta-gal in NIH3T3, GalScreen luminescence, 90 h; inhibition, % at 8.34 µM; 77,000 compounds, 5.9% hits; AID 624255;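 active = mean inhibition above about 93%, with at least 55% of replicates each passing it, limit read from the data, passing the limit was not always enough; inconclusive = only one of those two conditions holds; inactive = neither condition holds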
T cruzi growth-2 – Trypanosoma cruzi proliferation inhibition; shares compounds with T cruzi growth-1; T. cruzi beta-gal in NIH3T3, GalScreen luminescence, 90 h; inhibition, % at 8.35 µM; 5,600 compounds, 72% hits;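 active = mean replicate inhibition above about 95% and at least 55% of replicates individually reaching it, limit read from the data; inconclusive = only one of the two criteria is met; inactive = neither criterion is met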
T cruzi growth-3 – blocks T. cruzi growth in NIH3T3 host cells; shares compounds with T cruzi growth-1; T. cruzi beta-gal in NIH3T3, GalScreen luminescence, 90 h; inhibition, % at 2.09 µM; 5,600 compounds, 21% hits; AID 651740;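 active = mean inhibition above about 95%, with at least 55% of replicates also reaching it, limit read from the data; inconclusive = meets just one of the two conditions; inactive = meets neither condition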;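 also: plate controls were neutral control median for no effect and positive control median for full effect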
3T3 cytotox – kills mouse NIH/3T3 fibroblasts | shares compounds with T cruzi growth-1 | NIH/3T3 viability, CellTiter-Glo ATP luminescence, 90 h | cytotoxicity (signal decrease), % at 8.35 µM | 5,600 compounds, 14% hits | AID 651742;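 active = mean signal decrease across replicates above about 35% based on untreated-well scatter, with enough replicates individually passing, limit read from the data; inconclusive = no rule stated though some were filed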;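 also: 0% = median of neutral control wells and 100% = median of positive control wells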
NIH3T3 tox 2 – NIH/3T3 (mouse) viability loss; 5,600 compounds, 56% hits; NIH/3T3 viability, CellTiter-Glo ATP luminescence, 90 h; inhibition, % at 24.9 µM; shares compounds with T cruzi growth-1;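 active = mean loss of cell viability signal at or above a set limit, and enough replicates individually reaching it; inconclusive = meets only the mean limit or only the replicate share; inactive = meets neither condition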;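 also: 0% = median of neutral control wells and 100% = median of positive control wells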
* = called active by the depositor; ? = inconclusive; nt = no result shown. Many of the other results were omitted from the sample, so hits are more common in it than they were.

SMILES	KDM4C inh	IDH1 mut inh	T cruzi growth-1	T cruzi growth-2	T cruzi growth-3	3T3 cytotox	NIH3T3 tox 2
O=C(NC[C@@H]1N[C@@H](CO)[C@H]1c1ccc(-c2ccccc2F)cc1)c1ccccc1	-4	nt	109*	107*	34	5	104*
O=C(Nc1cc(F)ccc1F)N1CCCCN2[C@H](C1)[C@H](c1ccc(-c3ccncc3)cc1)[C@@H]2CO	0	nt	85	nt	nt	nt	nt
O=C(CSc1nnc(-c2ccncc2)n1-c1ccccc1)NC1CCCCC1	nt	0	nt	nt	nt	nt	nt
C[C@@H]1CN([C@@H](C)CO)C(=O)c2cc(NC(=O)Nc3cccc4ccccc34)ccc2O[C@@H](C)CCCCO[C@H]1CN(C)Cc1ccc2c(c1)OCO2	-2	1	121*	106*	91	26	105*
CO[C@H]1CN(C)C(=O)c2cc(NC(=O)C3CCC3)ccc2OC[C@@H](C)N(Cc2cccnc2)C[C@@H]1C	0	0	103*	62	-6	8	6
COc1ccc(OCC(=O)Nc2cc(Cl)ccc2N2CCOCC2)cc1	nt	1	nt	nt	nt	nt	nt
COc1ccccc1NC(=O)N1CCCCN2[C@H](C1)[C@H](c1ccc(-c3cccc(C)c3)cc1)[C@@H]2CO	0	nt	92	nt	nt	nt	nt
O=C(C[C@@H]1CC[C@@H]2[C@H](COC[C@@H](O)CN2S(=O)(=O)c2ccccc2)O1)NCc1ccc(-c2ccccc2)cc1	-8	nt	105*	105*	43	-1	13
O=C1C(=O)N(CCCn2ccnc2)C(c2ccccc2)C1C(=O)c1ccco1 (stereo unspecified)	nt	2	nt	nt	nt	nt	nt
COc1ccc(C#Cc2cnc3c(c2)C(=O)N([C@@H](C)CO)C[C@H](C)[C@@H](CN(C)C(=O)c2ccccc2F)O3)cc1	-1	-1	113*	98*	47	-25	-5
C[C@H]1CN([C@@H](C)CO)S(=O)(=O)c2ccc(C#CC3CC3)cc2O[C@H]1CN(C)Cc1cccc(F)c1	9	-2	nt	nt	nt	nt	nt
CN1C(=O)c2cc(NC(=O)Cc3cccs3)ccc2OC[C@@H]2O[C@@H](CC(=O)N[C@H]3CCN(Cc4ccccc4)C3)CC[C@@H]21	-1	nt	?	89	85	-18	4
COc1ccc(S(=O)(=O)Nc2ccc3c(c2)C(=O)N([C@H](C)CO)C[C@@H](C)[C@@H](CN(C)Cc2ccc4c(c2)OCO4)OCCCC[C@H](C)O3)cc1	1	nt	55	nt	nt	nt	nt
COc1ccc(S(=O)(=O)N2CCCCN3[C@H](C2)[C@@H](c2ccc(C#CC(C)C)cc2)[C@@H]3CO)cc1	-1	nt	105*	102*	112*	22	97*
COc1ccc(NC(=O)c2ccco2)cc1NC(=O)CSc1ccc(Cl)cc1	nt	0	nt	nt	nt	nt	nt
CC(C)CC#Cc1ccc2c(c1)O[C@@H](CN(C)Cc1ccccc1)[C@@H](C)CN([C@@H](C)CO)S2(=O)=O	1	0	125*	96*	110*	11	106*
CCCNC(=O)N1[C@H](CO)[C@H](c2ccc(C3=CCCC3)cc2)[C@@H]1CN(C)C(C)=O	2	nt	23	nt	nt	nt	nt
COc1ccc(CCN=C2CCc3ccccc3N2)cc1OC	nt	0	nt	nt	nt	nt	nt
COC(=O)N(C)C[C@@H]1OCc2cn(nn2)CCCC(=O)N([C@H](C)CO)C[C@H]1C	nt	1	-250	nt	nt	nt	nt
C[C@@H]1CN([C@@H](C)CO)S(=O)(=O)c2ccc(C#C[C@@H](C)O)cc2O[C@H]1CN(C)C(=O)Nc1ccccc1	nt	2	61	nt	nt	nt	nt
Cc1ccc(S(=O)(=O)N(C)C[C@H]2OCCCC[C@H](C)Oc3ccc(NS(=O)(=O)c4ccc(Cl)cc4)cc3C(=O)N([C@@H](C)CO)C[C@@H]2C)cc1	1	2	93*	109*	107*	-31	-29
Nc1nc(SCC(=O)c2ccc(Cl)cc2Cl)n[nH]1	nt	0	nt	nt	nt	nt	nt
Oc1ccc([C@@H]2Oc3cc(O)cc(O)c3C[C@@H]2O)cc1	nt	-1	nt	nt	nt	nt	nt
CCN(CC(=O)Nc1ccccc1OC)S(=O)(=O)c1ccc(C)cc1	nt	0	nt	nt	nt	nt	nt
Cc1c(Cl)ccc2c(C(=O)Nc3ccc(S(=O)(=O)N4CCOCC4)cc3)cc(-c3cccnc3)nc12	nt	0	nt	nt	nt	nt	nt
SMILES	KDM4C inh	IDH1 mut inh	T cruzi growth-1	T cruzi growth-2	T cruzi growth-3	3T3 cytotox	NIH3T3 tox 2
O=C(C[C@@H]1CC[C@@H](NS(=O)(=O)c2ccccc2)[C@@H](CO)O1)NCc1ccncn1	-1	1	-28	nt	nt	nt	nt
C[C@H](CO)N1C[C@H](C)[C@H](CN(C)C(=O)Nc2cc(F)ccc2F)Oc2cc(-c3ccc(C#N)cc3)ccc2S1(=O)=O	12	nt	75	nt	nt	nt	nt
CSc1cc(-c2nccs2)[nH]n1	nt	-2	nt	nt	nt	nt	nt
C/C=C/c1ccc([C@@H]2[C@@H](CO)N(Cc3ccccn3)[C@H]2CNC(C)=O)cc1	3	nt	79	nt	nt	nt	nt
CC(=O)c1cccc(NC(=O)CNS(=O)(=O)c2ccc(Cl)cc2)c1	nt	0	nt	nt	nt	nt	nt
COc1ccccc1NC(=O)N[C@H]1CC[C@H](CCn2cc(-c3ccccc3)nn2)O[C@@H]1CO	0	0	29	nt	nt	nt	nt
CCOc1ccc(N2C(=O)/C(=C/c3ccc(F)cc3)N=C2SC(CC)C(=O)N2CCOCC2)cc1 (stereo unspecified)	nt	0	nt	nt	nt	nt	nt
O=C(CN1CCOCC1)N1CCCCN2[C@H](C1)[C@H](c1ccc(C#Cc3ccccc3F)cc1)[C@@H]2CO	0	nt	107*	55	22	32	89*
C[C@H]1CCCCO[C@H](CN(C)C(=O)NC2CCCCC2)[C@@H](C)CN([C@@H](C)CO)C(=O)c2cc(NS(=O)(=O)c3ccccc3)ccc2O1	-2	nt	103*	67	16	-32	-6
COCC(=O)Nc1ccc2c(c1)OC[C@H](C)N(Cc1cc(F)ccc1F)C[C@@H](C)[C@H](OC)CN(C)C2=O	-1	0	97*	97*	31	-7	16
C[C@@H]1CN([C@@H](C)CO)C(=O)c2cc(NC(=O)Cc3ccccc3)ccc2O[C@@H](C)CCCCO[C@H]1CN(C)C(=O)Nc1ccccc1	-1	-1	nt	nt	nt	nt	nt
O=C(C[C@H]1CC[C@@H]2[C@H](COC[C@H](O)CN2C(=O)Nc2ccc(Cl)c(Cl)c2)O1)NCc1ccc(F)cc1	3	nt	39	nt	nt	nt	nt
OC[C@@H]1[C@H](c2ccc(C#CC3(O)CCCC3)cc2)[C@@H]2CN(Cc3cncnc3)CCCCN12	-2	nt	?	98*	46	1	-2

Screens as filed in PubChem.
